The target of test [1] is C-C chemokine receptor type 5 (Homo sapiens) (UniProt P51681). The test can be described thus: Binding affinity to CCR5 at 20 uM.
The target of a further test is Substance-K receptor (Homo sapiens, UniProt P21452). As to the kind of experiment: Inhibition of neurokinin 2 receptor.
For test [2], the target named is C-C chemokine receptor type 3 (Homo sapiens) (UniProt P51677). As to the kind of experiment: Binding affinity to CCR3 at 20 uM.
Test [3] has as its target C-C chemokine receptor type 1 (Homo sapiens) (UniProt P32246). The test can be described thus: Binding affinity to CCR1 at 20 uM.
Test [4] addresses T1, Parathyroid hormone/parathyroid hormone-related peptide receptor (Homo sapiens, UniProt Q03431).
T1 sequence (Q03431 whole entry): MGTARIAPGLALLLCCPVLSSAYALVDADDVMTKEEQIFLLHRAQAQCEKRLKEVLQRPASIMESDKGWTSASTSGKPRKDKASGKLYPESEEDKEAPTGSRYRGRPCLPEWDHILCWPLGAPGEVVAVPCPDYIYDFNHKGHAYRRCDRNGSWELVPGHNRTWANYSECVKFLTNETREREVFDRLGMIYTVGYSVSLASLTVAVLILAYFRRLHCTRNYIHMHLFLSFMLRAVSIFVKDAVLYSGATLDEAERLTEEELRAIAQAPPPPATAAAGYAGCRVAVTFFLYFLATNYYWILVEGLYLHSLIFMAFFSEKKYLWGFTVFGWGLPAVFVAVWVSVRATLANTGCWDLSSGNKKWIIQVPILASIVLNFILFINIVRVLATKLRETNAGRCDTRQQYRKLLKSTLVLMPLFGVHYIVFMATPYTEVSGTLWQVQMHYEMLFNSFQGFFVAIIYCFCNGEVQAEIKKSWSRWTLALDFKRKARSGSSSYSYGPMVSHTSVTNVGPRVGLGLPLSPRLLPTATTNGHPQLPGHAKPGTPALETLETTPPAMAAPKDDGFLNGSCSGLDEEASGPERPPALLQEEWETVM
The test can be described thus: Antagonist activity at PTH/PTH-related peptide receptor expressed in HKRK-B28 cells assessed as inhibition of DPC-AJ1951-induced cAMP production. It is filed as functional, cell-based. The method in brief:
(§1)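 Cells lifted with EDTA after culture in DMEM with 10% FBS and refeeding 12–24 h before assay. Resuspended in HBSS/5 mM Hepes/0.1% BSA/0.5 mM IBMX, pH 7.4, and stimulated with agonist peptide with or without antagonist. cAMP read by AlphaScreen.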
A general note: Cyclic AMP is a second messenger, typically raised through Gs and lowered through Gi signalling.

In test [5] the target is 5-hydroxytryptamine receptor 2A (Homo sapiens, UniProt P28223). As to the kind of experiment: Inhibition of 5HT2A receptor.
Chain of 5-hydroxytryptamine receptor 2A (P28223 whole entry): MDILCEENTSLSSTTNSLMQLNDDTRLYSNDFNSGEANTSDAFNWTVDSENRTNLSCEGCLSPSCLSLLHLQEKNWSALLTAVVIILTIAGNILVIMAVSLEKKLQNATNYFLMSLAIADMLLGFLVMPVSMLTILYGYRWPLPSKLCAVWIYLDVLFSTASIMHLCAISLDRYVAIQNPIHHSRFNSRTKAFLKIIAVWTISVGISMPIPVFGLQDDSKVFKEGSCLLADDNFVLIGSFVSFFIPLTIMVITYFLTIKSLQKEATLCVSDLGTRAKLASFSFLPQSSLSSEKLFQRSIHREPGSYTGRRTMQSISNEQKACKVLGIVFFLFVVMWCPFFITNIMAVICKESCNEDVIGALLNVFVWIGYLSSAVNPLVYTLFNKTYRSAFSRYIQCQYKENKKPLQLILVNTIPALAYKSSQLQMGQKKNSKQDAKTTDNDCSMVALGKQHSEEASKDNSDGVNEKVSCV
Test [6] has as its target C-X-C chemokine receptor type 2 (Homo sapiens) (UniProt P25025). As to the kind of experiment: Inhibition of CXCR2 at 20 uM.
The target of test [7] is C-X-C chemokine receptor type 3 (Homo sapiens) (UniProt P49682). As to the kind of experiment: Inhibition of CXCR3 at 20 uM.
For test [8], the target named is D(2) dopamine receptor (Homo sapiens) (UniProt P14416). As to the kind of experiment: Inhibition of dopamine D2 receptor at 20 uM.
Chain of D(2) dopamine receptor (Homo sapiens) (P14416 whole entry): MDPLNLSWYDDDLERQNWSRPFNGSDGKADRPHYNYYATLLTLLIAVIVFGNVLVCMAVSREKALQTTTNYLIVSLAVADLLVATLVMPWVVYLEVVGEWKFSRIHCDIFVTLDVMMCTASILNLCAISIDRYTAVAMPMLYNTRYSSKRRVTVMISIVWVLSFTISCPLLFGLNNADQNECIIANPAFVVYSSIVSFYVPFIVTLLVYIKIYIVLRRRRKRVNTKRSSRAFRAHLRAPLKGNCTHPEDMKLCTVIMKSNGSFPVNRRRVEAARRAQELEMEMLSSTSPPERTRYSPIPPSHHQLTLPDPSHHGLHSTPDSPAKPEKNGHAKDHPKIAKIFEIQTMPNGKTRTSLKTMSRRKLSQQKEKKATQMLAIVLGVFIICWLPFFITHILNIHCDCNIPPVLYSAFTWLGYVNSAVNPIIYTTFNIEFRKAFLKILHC
Test [9] addresses Parathyroid hormone/parathyroid hormone-related peptide receptor (Rattus norvegicus) (UniProt P25961). As to the kind of experiment: Antagonist activity at rat PTH/PTH-related peptide receptor expressed in rat UMR106 cells assessed as inhibition of DPC-AJ1951-induced cAMP production. It is filed as functional, cell-based. The method in brief: as §1
In test [10] the target is Parathyroid hormone/parathyroid hormone-related peptide receptor (Homo sapiens) (UniProt Q03431). As to the kind of experiment: Antagonist activity at human PTH/PTH-related peptide receptor expressed in human SaOS2 assessed as inhibition of DPC-AJ1951-induced cAMP production. It is filed as functional, cell-based. The note with it: SAOS-2. The method in brief:
as §1

For test [11], the target named is Alpha-1D adrenergic receptor (Homo sapiens, UniProt P25100). As to the kind of experiment: Inhibition of adrenergic Alpha-1D receptor.
Test [12] addresses T1, Parathyroid hormone/parathyroid hormone-related peptide receptor. As to the kind of experiment: Displacement of [125I]DPC-AJ1951 from PTH/PTH-related peptide receptor expressed in HKRK-B28 cells. It is filed as cell-based. The gist of the method:
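Whole HKRK-B28 cells plated at 30,000/well and incubated overnight at 37°C, 5% CO2. Incubated 3 h at room temperature, washed three times, bound radioactivity counted by scintillation.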

Test [13] deals with Histamine H1 receptor (Homo sapiens) (UniProt P35367). As to the kind of experiment: Inhibition of histamine H1 receptor at 20 uM.
Chain of Histamine H1 receptor (Homo sapiens) (P35367 whole entry): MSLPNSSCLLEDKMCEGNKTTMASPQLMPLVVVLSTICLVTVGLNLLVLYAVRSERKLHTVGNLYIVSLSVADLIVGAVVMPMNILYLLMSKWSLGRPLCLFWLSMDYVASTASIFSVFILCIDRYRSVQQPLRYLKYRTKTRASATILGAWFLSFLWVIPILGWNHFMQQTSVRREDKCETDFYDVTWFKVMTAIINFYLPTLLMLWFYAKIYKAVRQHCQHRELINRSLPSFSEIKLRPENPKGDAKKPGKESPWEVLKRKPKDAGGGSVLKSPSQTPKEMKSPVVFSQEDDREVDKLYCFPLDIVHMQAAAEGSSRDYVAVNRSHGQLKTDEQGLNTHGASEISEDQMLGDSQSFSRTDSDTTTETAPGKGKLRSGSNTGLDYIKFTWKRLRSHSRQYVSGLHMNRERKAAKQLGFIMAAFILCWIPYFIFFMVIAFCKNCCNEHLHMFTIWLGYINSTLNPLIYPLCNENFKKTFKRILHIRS
Test [14] addresses Alpha-1B adrenergic receptor (Homo sapiens) (UniProt P35368). The test can be described thus: Inhibition of adrenergic Alpha-1B receptor at 20 uM.
In test [15] the target is Alpha-2C adrenergic receptor (Homo sapiens, UniProt P18825). As to the kind of experiment: Inhibition of adrenergic Alpha-2C receptor.
Test [16] addresses Muscarinic acetylcholine receptor M5 (Homo sapiens) (UniProt P08912). As to the kind of experiment: Inhibition of muscarinic M5 receptor at 20 uM.
Test [17] addresses Alpha-2A adrenergic receptor (Homo sapiens) (UniProt P08913). The test can be described thus: Inhibition of adrenergic alpha2A receptor at 20 uM.
Test [18] addresses T1, Parathyroid hormone/parathyroid hormone-related peptide receptor. The test can be described thus: Antagonist activity at PTH/PTH-related peptide receptor expressed in HKRK-B28 cells assessed as inhibition of parathyroid hormone (1 to 34)-induced cAMP production. It is filed as functional, cell-based. The method in brief:
as §1

Test [19] addresses Parathyroid hormone/parathyroid hormone-related peptide receptor (Homo sapiens) (UniProt Q03431). As to the kind of experiment: Antagonist activity at human PTH/PTH-related peptide receptor expressed in human CL0153 cells assessed as inhibition of DPC-AJ1951-induced cAMP production. It is filed as functional, cell-based. The method in brief: as §1
Test [20] has as its target 5-hydroxytryptamine receptor 2C (Homo sapiens) (UniProt P28335). The test can be described thus: Inhibition of 5HT2C receptor at 20 uM.
Test [21] addresses C-C chemokine receptor type 2 (Homo sapiens) (UniProt P41597). The test can be described thus: Binding affinity to CCR2 at 20 uM.
Test [22] has as its target C-C chemokine receptor type 4 (Homo sapiens) (UniProt P51679). As to the kind of experiment: Binding affinity to CCR4 at 20 uM.

pIC50: −log10 of the molar value. The source made the active and inactive calls. No cut-off for these calls is given here.

One may read the pIC50 as the IC50 on a negative log10 scale, so that one unit is a factor of ten.

Chain of C-C chemokine receptor type 5 (Homo sapiens) (P51681 whole entry, looked up): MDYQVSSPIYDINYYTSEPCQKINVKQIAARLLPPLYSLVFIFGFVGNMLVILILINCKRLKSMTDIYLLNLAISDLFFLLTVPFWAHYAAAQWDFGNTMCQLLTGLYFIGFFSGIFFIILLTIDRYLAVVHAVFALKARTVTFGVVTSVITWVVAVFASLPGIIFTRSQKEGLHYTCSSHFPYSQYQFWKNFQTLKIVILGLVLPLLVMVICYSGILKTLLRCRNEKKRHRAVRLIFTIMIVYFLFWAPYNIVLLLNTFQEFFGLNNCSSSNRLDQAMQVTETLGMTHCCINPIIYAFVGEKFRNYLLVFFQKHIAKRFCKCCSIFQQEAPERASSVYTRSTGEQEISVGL
Chain of Alpha-1B adrenergic receptor (Homo sapiens) (P35368 whole entry): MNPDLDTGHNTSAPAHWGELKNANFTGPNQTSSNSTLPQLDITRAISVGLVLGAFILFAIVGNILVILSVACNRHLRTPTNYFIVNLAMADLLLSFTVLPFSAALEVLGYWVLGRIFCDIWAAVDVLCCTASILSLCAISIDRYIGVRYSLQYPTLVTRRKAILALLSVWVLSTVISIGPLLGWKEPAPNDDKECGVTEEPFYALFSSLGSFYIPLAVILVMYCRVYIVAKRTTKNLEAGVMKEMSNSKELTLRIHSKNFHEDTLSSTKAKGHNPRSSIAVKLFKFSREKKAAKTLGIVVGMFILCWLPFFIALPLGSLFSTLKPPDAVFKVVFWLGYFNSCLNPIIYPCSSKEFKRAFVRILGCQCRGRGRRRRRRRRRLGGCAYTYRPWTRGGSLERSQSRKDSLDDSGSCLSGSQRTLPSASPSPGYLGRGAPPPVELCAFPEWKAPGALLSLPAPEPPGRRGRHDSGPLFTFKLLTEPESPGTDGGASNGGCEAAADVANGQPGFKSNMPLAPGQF
Chain of Alpha-2A adrenergic receptor (Homo sapiens) (P08913 whole entry): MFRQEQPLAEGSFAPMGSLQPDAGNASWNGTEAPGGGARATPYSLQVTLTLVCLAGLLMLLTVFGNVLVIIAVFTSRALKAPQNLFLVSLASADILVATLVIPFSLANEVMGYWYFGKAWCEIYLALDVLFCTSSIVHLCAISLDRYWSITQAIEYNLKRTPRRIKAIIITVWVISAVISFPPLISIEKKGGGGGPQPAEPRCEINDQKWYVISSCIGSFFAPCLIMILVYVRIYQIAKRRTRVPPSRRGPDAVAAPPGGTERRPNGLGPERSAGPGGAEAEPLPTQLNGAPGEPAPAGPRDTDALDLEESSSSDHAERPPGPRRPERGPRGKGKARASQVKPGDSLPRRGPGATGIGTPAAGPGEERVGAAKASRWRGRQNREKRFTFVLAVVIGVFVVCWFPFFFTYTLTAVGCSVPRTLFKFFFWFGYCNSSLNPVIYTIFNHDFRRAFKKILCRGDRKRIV
Chain of C-X-C chemokine receptor type 2 (Homo sapiens) (P25025 whole entry): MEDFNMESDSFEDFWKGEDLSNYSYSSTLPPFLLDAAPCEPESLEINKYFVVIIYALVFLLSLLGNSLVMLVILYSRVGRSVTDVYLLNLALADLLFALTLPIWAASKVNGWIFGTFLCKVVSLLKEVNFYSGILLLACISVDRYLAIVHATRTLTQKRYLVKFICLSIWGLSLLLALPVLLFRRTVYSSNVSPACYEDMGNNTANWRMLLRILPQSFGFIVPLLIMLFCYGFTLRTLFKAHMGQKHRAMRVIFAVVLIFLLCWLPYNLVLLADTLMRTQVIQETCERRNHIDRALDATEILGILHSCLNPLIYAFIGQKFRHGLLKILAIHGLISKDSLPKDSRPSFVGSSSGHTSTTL
Chain of C-C chemokine receptor type 2 (Homo sapiens) (P41597 whole entry, looked up): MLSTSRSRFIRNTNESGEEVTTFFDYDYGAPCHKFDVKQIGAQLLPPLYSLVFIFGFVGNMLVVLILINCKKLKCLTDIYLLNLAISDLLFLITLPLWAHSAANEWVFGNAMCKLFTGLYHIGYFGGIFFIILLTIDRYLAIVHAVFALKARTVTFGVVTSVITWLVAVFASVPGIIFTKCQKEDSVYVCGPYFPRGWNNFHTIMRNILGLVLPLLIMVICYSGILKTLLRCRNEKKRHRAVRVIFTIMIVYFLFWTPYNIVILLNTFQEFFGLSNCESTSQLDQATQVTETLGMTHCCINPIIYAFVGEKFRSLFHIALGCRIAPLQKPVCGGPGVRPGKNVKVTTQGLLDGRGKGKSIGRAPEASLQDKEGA
Chain of C-C chemokine receptor type 3 (Homo sapiens) (P51677 whole entry): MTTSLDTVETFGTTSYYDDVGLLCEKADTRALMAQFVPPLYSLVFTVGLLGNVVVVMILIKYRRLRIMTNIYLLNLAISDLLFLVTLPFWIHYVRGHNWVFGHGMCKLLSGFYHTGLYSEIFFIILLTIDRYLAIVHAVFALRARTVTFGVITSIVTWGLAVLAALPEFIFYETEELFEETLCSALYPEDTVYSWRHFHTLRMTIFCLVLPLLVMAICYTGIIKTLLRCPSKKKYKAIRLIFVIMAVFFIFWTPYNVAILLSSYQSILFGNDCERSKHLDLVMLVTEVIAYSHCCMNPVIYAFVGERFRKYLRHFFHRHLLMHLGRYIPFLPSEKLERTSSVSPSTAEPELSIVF
Chain of C-C chemokine receptor type 4 (Homo sapiens) (P51679 whole entry): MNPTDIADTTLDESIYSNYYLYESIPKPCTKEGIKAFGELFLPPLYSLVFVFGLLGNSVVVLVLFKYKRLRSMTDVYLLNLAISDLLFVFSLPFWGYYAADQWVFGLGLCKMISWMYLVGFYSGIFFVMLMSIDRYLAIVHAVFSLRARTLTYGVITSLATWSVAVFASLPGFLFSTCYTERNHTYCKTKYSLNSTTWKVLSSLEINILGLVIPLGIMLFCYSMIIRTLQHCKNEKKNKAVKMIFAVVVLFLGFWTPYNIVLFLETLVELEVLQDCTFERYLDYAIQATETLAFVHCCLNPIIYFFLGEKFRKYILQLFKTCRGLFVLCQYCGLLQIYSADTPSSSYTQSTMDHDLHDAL
Chain of 5-hydroxytryptamine receptor 2C (Homo sapiens) (P28335 whole entry): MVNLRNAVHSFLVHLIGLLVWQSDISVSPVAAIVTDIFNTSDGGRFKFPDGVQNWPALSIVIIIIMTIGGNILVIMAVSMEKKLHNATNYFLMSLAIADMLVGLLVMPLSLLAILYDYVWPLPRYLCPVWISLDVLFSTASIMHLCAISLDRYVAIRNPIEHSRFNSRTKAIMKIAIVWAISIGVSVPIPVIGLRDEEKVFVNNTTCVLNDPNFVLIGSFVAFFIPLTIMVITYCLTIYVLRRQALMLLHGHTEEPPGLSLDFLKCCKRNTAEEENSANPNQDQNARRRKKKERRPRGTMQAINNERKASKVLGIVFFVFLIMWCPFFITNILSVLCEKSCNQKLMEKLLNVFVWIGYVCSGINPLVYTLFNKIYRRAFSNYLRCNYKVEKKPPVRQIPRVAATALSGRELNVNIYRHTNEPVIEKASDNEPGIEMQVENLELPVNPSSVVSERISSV

As to `CC[C@@H]1O[C@](/C=C/C2CC2)(C(F)(F)F)c2c(ccc(F)c2F)NC1=O`, the result in [1], in test [2], in [3], in test [6], in test [7] and in [8] was inactive. The result in [13], in test [14], in test [16], in test [17], in test [20] and in [21] was inactive. The result in [22] was inactive. Also, the pIC50 against Substance-K receptor is 4.55; in test [4], 5.24; in test [5] it was 4.82; in test [11], 4.86; in test [12], 6.00; in test [15], 4.98. Also, in [18], the pIC50 is 4.17. For the same molecule, the outcome in [9], in [10] and in test [19] was Active.

Source of the values: ChEMBL document CHEMBL1156459, “Discovery of a small molecule antagonist of the parathyroid hormone receptor by using an N-terminal parathyroid hormone peptide probe” (Proc Natl Acad Sci U S A, 2007).
